In ChEMBL document CHEMBL1157220, “Isoflavonoids and other compounds from Psorothamnus arborescens with antiprotozoal activities” (J Nat Prod, 2006):

Legend:
[1] = tested on: Trypanosoma brucei brucei; experiment: Antitrypanosomal activity against Trypanosoma brucei brucei MITat 1.2 variant 221 after 72 hrs; type: functional, organism-based
In short: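 Bloodstream-form parasites grown axenically in HMI-9, seeded late log phase at 10⁵ cells/mL, exposed with or without compound 72 h at 37 °C, humidified 5% CO₂. p-Nitrophenyl phosphate (20 mg/mL solution in 1 M NaOAc pH 5.5, 1% Triton X-100) added, further 6-8 h at 37 °C; acid phosphatase read at 405 nm. IC50 versus untreated control from four-parameter dose-response fit.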

[2] = tested on: Vero; experiment: Cytotoxicity against african green monkey Vero cells; type: cell-based; conditions: Chlorocebus sabaeus
[3] = tested on: Leishmania donovani; experiment: Antileishmanial activity against Leishmania donovani MHOM/SD/62/IS-CL2D axenic amastigotes after 3 days; type: functional, organism-based; conditions: 72 h
In short: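 Amastigote-like L. donovani parasites were grown axenically in vitro and exposed to compounds for three days. Viability was read with a tetrazolium dye-based reagent, following a previously described protocol.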

[4] = tested on: PC-3; experiment: Cytotoxicity against human PC3 cells; type: cell-based
[5] = Selectivity of IC50 for Trypanosoma brucei brucei MITat 1.2 variant 221 to IC50 for african green monkey Vero cells

Row | Structure (SMILES) | IC50 [1] [µM] | IC50 [2] [µM] | IC50 [3] [µM] | IC50 [4] [µM] | Selectivity ratio [5]
1 | COc1ccc(-c2coc3cc(OC)ccc3c2=O)cc1 | > 100 |  |  |  | 
2 | O=c1c(-c2ccc(O)c(O)c2)coc2cc(O)ccc12 | 7.1 | 135 |  |  | 
3 | CC1(C)CCc2c(-c3coc4cc(O)cc(O)c4c3=O)ccc(O)c2O1 | 57.9 |  | 38.4 | 107 | 
4 | CC1(C)CCc2cc(-c3coc4cc(O)cc(O)c4c3=O)cc(O)c2O1 | 77 |  | 68.3 | 79.3 | 
5 | CC(C)=CCc1c(-c2coc3cc(O)cc(O)c3c2=O)ccc(O)c1O | 12.1 | 37.5 | 13 | 12.7 | 
6 | COc1ccc2c(C=O)c(-c3cc4c(cc3O)OCO4)oc2c1 | > 250 | > 250 | > 250 | > 250 | 
7 | C=CC(C)(C)c1cc(OC)c(OC)cc1-c1coc2cc(OC)cc(OC)c2c1=O | 41.7 |  | 86 | 134 | 
8 | COc1cc(OC)c2c(=O)c(-c3cc(CC=C(C)C)c(OC)c(OC)c3)coc2c1 | 7.8 | 44.3 | 41.4 | 30.9 | 
9 | Oc1ccc2c(c1)OCC1c3cc4c(cc3OC21)OCO4 (racemic) | 130 | > 250 | > 250 | > 250 | 
10 | Oc1ccc2c(c1O)OCC1c3cc4c(cc3OC21)OCO4 (racemic) | 3.7 | 3.3 | 37.3 | 28 | 
11 | O=c1c(-c2ccccc2)coc2cc(O)ccc12 [7-HYDROXY ISOFLAVONE] | 94.2 |  | 113 |  | 
12 | COc1cc2cc(c1Cl)N(C)C(=O)C[C@H](OC(=O)C(C)C)[C@]1(C)O[C@@H]1[C@H](C)[C@@H]1C[C@@](O)(NC(=O)O1)[C@H](OC)/C=C/C=C(\C)C2 [ANSAMITOCIN P3] |  | 0.0012 |  |  | 
13 | O=c1cc(-c2ccc(O)cc2)oc2cc(O)cc(O)c12 [APIGENIN] | 11.9 |  |  |  | 
14 | COc1ccc(-c2coc3cc(O)cc(O)c3c2=O)cc1 [BIOCHANIN] | 12.3 |  | 89.9 |  | 
15 | COc1ccc(-c2coc3cc(O)ccc3c2=O)cc1O [CALYCOSIN] | 12.7 | 159 | 100 | 130 | 15
16 | O=c1c(-c2ccc(O)cc2)coc2cc(O)ccc12 [DAIDZEIN] | 23.7 |  |  |  | 
17 | COc1ccc(-c2coc3cc(O)ccc3c2=O)cc1 [FORMONONETIN] | 90.2 |  |  |  | 
18 | C=CC(C)(C)c1cc(OC(C)=O)c(OC(C)=O)cc1-c1coc2cc(OC(C)=O)cc(OC(C)=O)c2c1=O [FREMONTIN TETRAACETATE] | 67.8 |  | 42.7 | 66.2 | 
19 | O=c1c(-c2ccc(O)cc2)coc2cc(O)cc(O)c12 [GENISTEIN] | 4.2 | 32.9 | 73 |  | 
20 | CC(C)=CCc1cc(-c2coc3cc(O)cc(O)c3c2=O)cc(O)c1O [GLYCYRRHISOFLAVONE] | 33 | 52.8 | 46.3 | 62.1 | 
21 | O=C(/C=C/c1ccc(O)cc1)c1ccc(O)cc1O [ISOLIQUIRITIGENIN] | 32.8 | 65.6 | 20.7 | 46.4 | 
22 | CC1(C)CC[C@]2(C(=O)O)CC[C@]3(C)C(=CC[C@@H]4[C@@]5(C)CC[C@H](O)C(C)(C)[C@@H]5CC[C@]43C)[C@@H]2C1 [OLEANOLIC_ACID] | 43.1 | > 250 | > 250 | 211 | 
23 | N=C(N)c1ccc(OCCCCCOc2ccc(C(=N)N)cc2)cc1 [PENTAMIDINE] |  |  | 1.5 |  | 
24 | COc1cc([C@@H]2c3cc4c(cc3[C@H](O)[C@H]3COC(=O)[C@H]23)OCO4)cc(OC)c1OC [PODOFILOX] |  |  |  | 0.0125 | 
25 | COc1cc(O)c2c(=O)c(-c3ccc(O)cc3)coc2c1 [PRUNETIN] | 20.2 |  |  |  | 
26 | Cc1ccc(C(=O)Nc2ccc(S(=O)(=O)O)c3cc(S(=O)(=O)O)cc(S(=O)(=O)O)c23)cc1NC(=O)c1cccc(NC(=O)Nc2cccc(C(=O)Nc3cc(C(=O)Nc4ccc(S(=O)(=O)O)c5cc(S(=O)(=O)O)cc(S(=O)(=O)O)c45)ccc3C)c2)c1 [SURAMIN] | 0.19 |  |  |  | 
27 | C=CC(C)(C)c1cc(OC)c(OC)cc1-c1coc2cc(OC)cc(O)c2c1=O [TRIMETHYLFREMONTIN] | 32.3 |  | > 250 | 146 | 
